Compound activity from PubChem.
KLF5 inh = inhibitors of KLF5 expression; DLD-1 KLF5 promoter-luciferase reporter, luminescence; inhibition, % at 5 µM; 290,000 compounds, 0.23% hits;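 active means inhibition above a per-plate limit of that plate's mean compound inhibition plus 3 SD, cut at about 60% in these data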;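 further: 0% = DMSO wells and 100% = LY294002 at 200 µM; higher means less KLF5 promoter-driven luciferase light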
T cruzi inh = T. cruzi replication inhibition. T. cruzi beta-gal in NIH3T3, luminescence, 90 h. inhibition, % (concentration not given with the values). 300,000 compounds, 1.4% hits. AID 1885;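 active means mean inhibition across valid replicates above about 55%, limit read from the data; inconclusive means mean below that limit but half or more replicates reach it; inactive means mean below it, under half of replicates reach it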;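 further: signal also drops with host cell toxicity which is not excluded here; 0% = plate median of DMSO wells and 100% = zero luminescence signal; higher percent means less beta-gal luminescence so fewer parasites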
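Assay system: NIH/3T3 host cells with β-galactosidase reporter T. cruzi; input: 5,000 host fibroblasts per well; compound: single 50 nL compound addition per well in DMSO; timing: ≥90 h infection period, 3 h prior cell attachment; measured by: GalScreen β-gal luminescence, detergent lysis, 60 min; evaluation: percent inhibition of parasite-derived β-gal signal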
Beta cell apopt = beta cell apoptosis inhibition; INS-1E cytokine-induced death, ATP luminescence, 48 h; percent of positive-control rescue, neutral wells zero; protection from apoptosis, % (no concentration beside the values); 300,000 compounds, 0.8% hits;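 active means Every replicate reaches about 75%, or at least half do and their mean reaches it too, limit read from the data; inconclusive means At least half of replicates reach the limit but their mean does not; inactive means Under half of replicates reach the limit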;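 further: 0% = cytokine-treated negative control wells and 100% = positive control rescue; higher means more ATP so stronger rescue from cytokine killing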
Bfl-1 A1 inh = inhibitors of the anti-apoptotic protein A1, read as caspase activation. MEF A1-2A-BIM cells, Caspase-Glo 3/7 luminescence, 3 h; percent of clofoctol response, vehicle zero. caspase activation, % (concentration not given with the values). 330,000 compounds, 0.066% hits. AID 2462;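 active means over half of replicate activation scores above 10%, or exactly half above 10 with the replicate mean above 10; inconclusive means replicate mean below 10 yet half the replicates above 10; inactive means over half of replicates below 10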
HIF activator = HIF pathway transcriptional activation; U2OS HRE-luciferase reporter, luminescence; normalized: DMSO 0%, desferrioxamine 100%; activation, % at 7.5 µM (by protocol); 300,000 compounds, 0.32% hits; AID 1910;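 active means mean activation of at least 10% of the iron chelator positive control signal, with at least half of replicates also reaching 10%; inconclusive means mean and replicate majority disagree about reaching 10%; inactive means mean and most replicates under 10%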
* hit, by the source's call; ? = inconclusive; . = no result given. In the library only some 2.3% were active in any assay of this set; here they are far more common.

SMILES	KLF5 inh	T cruzi inh	Beta cell apopt	Bfl-1 A1 inh	HIF activator
COc1ccc2c(c1)-c1nc(NC(=O)c3ccco3)sc1CC2	-66	3	3	0	9.9*
O=C(c1ccccc1)c1ccc2nc(-c3ccc(NC(=O)c4ccccc4Br)cc3)[nH]c2c1	-31	60*	.	-3	1
COc1cc(OC)cc(-c2cc3nc(C)c(CCC(=O)NC(C)CCc4ccco4)c(C)n3n2)c1 (centres undefined)	-7	65*	6	1	-3
Cc1ccc(-n2nnnc2C(Cl)(Cl)c2nnnn2-c2ccc(C)cc2)cc1	-16	63*	0	3	1
CC12CCC(O)CC1=CCC1C2CCC2(C)C1CCC21CCC(=O)O1 (centres undefined)	-4	8	-1	1	0
COc1ccc(O)c(/C=N/NC(=O)c2ccc(OCc3cccc(Br)c3)cc2)c1	-43	73*	93*	1	16*
CCOc1ccc(CN(C)CC(=O)Nc2cc(OC)c([N+](=O)[O-])cc2C)cc1	4	59*	3	-2	1
Cc1cc(OCC(=O)NNC(=S)NCC2CCCO2)cc(C)c1Cl (centres undefined)	-13	3	1	1	3
O=C(CSCc1ccccc1)N/N=C/c1ccccc1OCc1ccccc1	-14	-9	0	0	0
CCC(C)NCCOc1ccc(Br)cc1 (centres undefined)	-4	-8	2	0	0
O=C(CSCc1ccc(F)cc1)N1CCN(c2ccc(F)cc2)CC1	-18	3	2	-1	1
Cc1cc(Nc2ccccc2)nc(NCc2ccccc2)n1	-13	37	101*	1	1
COc1ccccc1NC(=O)Cc1nnc(SCC(=O)c2ccc(F)cc2)n1C	-16	-4	-5	0	-1
Cc1cccc(NC(=O)c2nc[nH]c2C(=O)NCCCCNC(=O)c2[nH]cnc2C(=O)Nc2cccc(C)c2)c1	.	.	15	-2	.
CCN(CC(=O)Nc1ccc2c(c1)OCCO2)C(=O)c1ccc(Cl)cc1Cl	.	-1	1	-4	4
Clc1ccc(N=c2ssnc2Cl)nc1	-18	58*	-12	0	0
O=C1C(Nc2ccccc2)=C/C(=N/S(=O)(=O)c2cccs2)c2ccccc21	-48	60*	105*	-2	-3
C/C(=N/NC(=O)CNC(=O)c1ccccn1)c1ccccc1	5	-39	-6	0	0
CCOCCOC(=O)c1[nH]c2c(c1C)C(=O)CC(c1cccs1)C2 (centres undefined)	77*	21	24	5.9*	1
N=c1c(-c2nc3ccccc3[nH]2)cc(C(=O)c2cccs2)nn1-c1ccccc1	-43	72*	-6	2	0
Cc1cc(C)c2c(=O)n(CC(=O)Nc3ccc(Cl)cc3)sc2n1	-18	60*	5	1	-1
O=C(NC(NC(=S)Nc1c(Cl)cccc1Cl)C(Cl)(Cl)Cl)c1cccc([N+](=O)[O-])c1 (centres undefined)	-25	59*	27	1	0
COC(=O)CSc1nc(N)c2c3c(sc2n1)CCCC3	-37	5	3	1	1
CCOC(=O)c1cnc2ccc(C)cc2c1NCCO	-19	1	7	0	0
COc1ccc(S(=O)(=O)N2CCCCCC2)cc1NC(=O)CN1C(=O)NC(C)(c2ccccc2)C1=O (centres undefined)	.	17	2	0	-1
SMILES	KLF5 inh	T cruzi inh	Beta cell apopt	Bfl-1 A1 inh	HIF activator
C=C(C(=O)c1ccccc1)C(C(=C)C(=O)c1ccccc1)c1ccc(OC)cc1	9	55*	111*	-1	0
CN1CCN(CC(O)COCCOc2ccc(Br)cc2)CC1 (centres undefined)	-27	59*	-16	1	-1
C(=N\Nc1nc2ccccc2[nH]1)/c1c[nH]c2ccccc12	-40	?	119*	-1	3
O=C1C(Cl)=C(Nc2ccc3cn[nH]c3c2)C(=O)c2ccccc21	-28	59*	110*	3	-20
Cc1cc(C)c2c(CC(=O)NNC(=O)c3ccccc3)coc2c1	-38	16	-5	1	-1
COC(=O)c1ccc(CNC(=O)c2ccc(OC)c(S(=O)(=O)NC3CCCC3)c2)cc1	.	.	-2	0	.
O=C(NC(=S)N1CCN(c2ccc(F)cc2)CC1)C12CC3CC(CC(C3)C1)C2	-33	31	0	0	0
O=Cc1ccc(Sc2nnc(-c3ccccc3)o2)c([N+](=O)[O-])c1	-38	17	-8	-1	0
CC(C)(C)c1ccc(OCc2ccc(C(=O)N/N=C/c3ccc(O)c(O)c3)cc2)cc1	-64	47	95*	0	3
c1ccc2c(Nc3ccc(N4CCOCC4)cc3)nc(N3CCOCC3)nc2c1	-21	23	10	0	0
CSc1nc(N2CCOCC2)nc2ccc(C)cc12	.	3	3	0	0
CCN1CCN(c2ccc(NC(=O)CCc3c(C)nc4c(-c5ccc(F)cc5)c(C)nn4c3C)cc2)CC1	-20	64*	12	-1	0
CCn1c(SCC(=O)c2ccccc2)nc2sc3c(c2c1=O)CCN(C)C3	-15	64*	-14	1	1
CCCN(CC(=O)Nc1ccc(F)c(F)c1F)C(=O)C1=COCCO1	.	5	-2	1	-1
CN(C)CCCn1cnc2c(c1=N)C(c1ccccc1)c1ccc3ccccc3c1O2 (centres undefined)	-10	31	98*	1	2
COc1ccc(CN(C)c2ccc(S(=O)(=O)N3CCN(C)CC3)cc2[N+](=O)[O-])cc1OC	.	.	102*	0	.
CC(C)=CCCC(C)CN(C)CCc1ccccn1 (centres undefined)	1	63*	-2	1	0
COC(=O)c1ccc(NC(=O)c2cn(-c3ccccc3)nc2-c2ccncc2)cc1	13	56*	-2	0	0
COc1cccc(/C=N/NC(=O)CSc2ccccc2C)c1O	7	-3	-9	1	12*
CCN1/C(=C2\SC(=S)N(Cc3ccccc3)C2=O)Sc2ccccc21	-23	11	-3	?	0
CCOc1cc(/C=N/NC(=O)Cn2nc([N+](=O)[O-])cc2C)cc(Br)c1OCc1ccccc1C	-2	57*	7	1	0
Cc1[nH]n(-c2ccccc2)c(=O)c1/C=N\NC(=O)C1COc2ccccc2O1 (centres undefined)	-17	-32	78*	-4	0
O=[N+]([O-])c1cc(/C=N/Nc2nc3ccccc3[nH]2)c(O)cc1O	23	29	94*	-3	4
